Laboratory results from ChEMBL document CHEMBL3856275, “Discovery of Second Generation Reversible Covalent DPP1 Inhibitors Leading to an Oxazepane Amidoacetonitrile Based Clinical Candidate (AZD7986)” (J Med Chem, 2016).
pIC50: −log10 of the molar value. Converted amounts (≈) assume the structure as drawn.

Key:
Dipeptidyl peptidase 1 [1] = molecular target: T1, Dipeptidyl peptidase 1 (Homo sapiens, UniProt P53634); assay: Inhibition of human recombinant DPP1 using Gly-Arg-AMC as substrate preincubated for 30 mins followed by substrate addition by fluorometric assay
T1 sequence (P53634 25-134 limits assumed): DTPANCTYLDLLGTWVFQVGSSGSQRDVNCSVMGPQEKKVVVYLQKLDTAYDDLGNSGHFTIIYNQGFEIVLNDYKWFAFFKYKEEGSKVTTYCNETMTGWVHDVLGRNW
T1 sequence (P53634 231-394 limits assumed): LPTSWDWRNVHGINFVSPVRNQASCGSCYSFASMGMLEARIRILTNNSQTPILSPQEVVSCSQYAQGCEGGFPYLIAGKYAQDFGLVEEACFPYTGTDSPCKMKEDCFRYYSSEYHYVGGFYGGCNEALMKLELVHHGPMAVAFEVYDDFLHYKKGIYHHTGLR
T1 sequence (P53634 395-463 limits assumed): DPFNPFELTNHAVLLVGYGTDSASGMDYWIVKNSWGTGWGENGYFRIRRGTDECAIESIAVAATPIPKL
Summary of the method: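 Isolated human recombinant DPP1 was run in a fluorometric assay in piperazine-based buffer. Compound was pre-incubated with enzyme for 30 min at rt, then Gly-Arg-AMC dipeptide substrate was added. Data were curve-fitted to give pIC50, as the mean of at least two experiments.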

Dipeptidyl peptidase 1 [2] = molecular target: T1, Dipeptidyl peptidase 1; assay: Inhibition of DPP1 in human U937 cells using Gly-Phe-AFC as substrate preincubated for 60 mins followed by substrate addition by fluorescence assay; type: cell-based, U-937
[3] = Propionaldehyde reactivity assessed as half life of the compound at pH 7.4 by LC-UV method; type: physicochemical
physchem [4] = settings: octanol/water, pH 7.4
[5] = Protein binding in human plasma at 10 uM after 6 hrs by LC-MS/MS method; type: ADME, cell-free; settings: read-out: PPB (converted)
[6] = Intrinsic clearance in human liver microsomes at 1 uM after 5 to 40 mins by LC-MS/MS method; type: ADME; settings: read-out: CLH
[7] = Intrinsic clearance in rat hepatocytes assessed per 10^6 cells at 1 uM after 10 to 90 mins by LC-MS/MS method; type: ADME, cell-based, Hepatocyte
[8] = Protein binding in rat plasma at 10 uM after 6 hrs by LC-MS/MS method; type: ADME, cell-free; settings: read-out: PPB (converted)
[9] = Apparent permeability across apical to basolateral side in human Caco2 cells at 10 uM after 1 hr by LC-MS method; settings: Caco-2
[10] = Apparent permeability across basolateral to apical side in human Caco2 cells at 10 uM after 1 hr by LC-MS method; settings: Caco-2
[11] = Efflux ratio of apparent permeability across basolateral to apical over apical to basolateral side in human Caco2 cells at 10 uM after 1 hr by LC-MS method; settings: Caco-2
[12] = Intrinsic clearance in human hepatocytes assessed per 10^6 cells at 1 uM after 10 to 90 mins by LC-MS/MS method; type: ADME, cell-based, Hepatocyte
[13] = Intrinsic clearance in dog hepatocytes assessed per 10^6 cells at 1 uM after 10 to 90 mins by LC-MS/MS method; type: ADME, cell-based, Canis lupus familiaris, Hepatocyte
[14] = Protein binding in dog plasma at 10 uM after 6 hrs by LC-MS/MS method; type: ADME, cell-free, Canis lupus familiaris; settings: read-out: PPB (converted)
[15] = Clearance in Han Wistar rat at 1 mg/kg, iv and 3 mg/kg, po; type: ADME, organism-based; settings: in vivo
Summary of the method: (§1)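 Han Wistar rat PK with 1 mg/kg iv and 3 mg/kg po doses, both in pH3 buffer. Clearance is given in ml/min/kg, Vss in L/kg and t1/2 in h.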

[16] = Volume of distribution at steady state in Han Wistar rat at 1 mg/kg, iv and 3 mg/kg, po; type: ADME, organism-based; settings: in vivo, read-out: Vdss; summary of the method: as §1
[17] = Half life in Han Wistar rat at 1 mg/kg, iv and 3 mg/kg, po; type: ADME, organism-based; settings: in vivo; summary of the method: as §1
[18] = Oral bioavailability in Han Wistar rat at 3 mg/kg; type: ADME, organism-based; settings: in vivo; summary of the method: as §1
[19] = Clearance in Beagle dog at 1 mg/kg, iv and 2 mg/kg, po; type: ADME, organism-based, Canis lupus familiaris; settings: in vivo
[20] = Volume of distribution at steady state in Beagle dog at 1 mg/kg, iv and 2 mg/kg, po; type: ADME, organism-based, Canis lupus familiaris; settings: in vivo, read-out: Vdss
[21] = Half life in Beagle dog at 1 mg/kg, iv and 2 mg/kg, po; type: ADME, organism-based, Canis lupus familiaris; settings: in vivo
[22] = Oral bioavailability in Beagle dog at 2 mg/kg; type: ADME, organism-based, Canis lupus familiaris; settings: in vivo
[23] = molecular target: Voltage-gated inwardly rectifying potassium channel KCNH2 (Homo sapiens, UniProt Q12809)
Sequence of Voltage-gated inwardly rectifying potassium channel KCNH2 (Q12809 whole entry): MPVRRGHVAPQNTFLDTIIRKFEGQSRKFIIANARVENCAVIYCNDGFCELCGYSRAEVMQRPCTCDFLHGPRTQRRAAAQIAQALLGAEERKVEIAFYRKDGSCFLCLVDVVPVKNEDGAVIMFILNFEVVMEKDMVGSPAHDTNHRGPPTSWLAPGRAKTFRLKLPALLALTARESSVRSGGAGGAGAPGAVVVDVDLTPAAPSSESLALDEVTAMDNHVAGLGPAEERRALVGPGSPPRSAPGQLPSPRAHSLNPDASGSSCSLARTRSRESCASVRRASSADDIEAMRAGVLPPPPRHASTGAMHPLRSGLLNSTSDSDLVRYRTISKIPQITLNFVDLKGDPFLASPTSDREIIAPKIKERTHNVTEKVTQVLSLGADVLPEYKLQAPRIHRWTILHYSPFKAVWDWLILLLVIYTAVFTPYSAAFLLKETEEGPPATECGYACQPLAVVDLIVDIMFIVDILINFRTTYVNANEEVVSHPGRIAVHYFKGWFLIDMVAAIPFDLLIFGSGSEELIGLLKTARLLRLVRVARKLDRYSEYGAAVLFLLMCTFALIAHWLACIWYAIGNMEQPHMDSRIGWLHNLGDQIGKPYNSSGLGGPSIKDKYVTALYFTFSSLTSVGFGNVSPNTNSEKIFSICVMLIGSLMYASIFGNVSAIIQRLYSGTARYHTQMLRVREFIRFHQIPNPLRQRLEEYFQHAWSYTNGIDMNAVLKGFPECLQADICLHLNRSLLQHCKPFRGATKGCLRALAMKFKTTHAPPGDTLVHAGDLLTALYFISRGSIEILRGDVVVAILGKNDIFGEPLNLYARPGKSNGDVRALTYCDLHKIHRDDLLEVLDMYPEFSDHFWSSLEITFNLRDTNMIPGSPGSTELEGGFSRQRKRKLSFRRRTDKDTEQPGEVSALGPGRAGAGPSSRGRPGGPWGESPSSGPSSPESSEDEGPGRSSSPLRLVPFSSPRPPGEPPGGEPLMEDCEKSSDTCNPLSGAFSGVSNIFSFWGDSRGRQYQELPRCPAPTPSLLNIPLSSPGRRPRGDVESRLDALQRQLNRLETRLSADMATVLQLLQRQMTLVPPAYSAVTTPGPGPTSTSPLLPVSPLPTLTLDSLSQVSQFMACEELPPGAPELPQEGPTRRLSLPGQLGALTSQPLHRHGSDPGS

physchem [24] = settings: pH 7.4
[25] = Clearance in Sprague-Dawley rat at 1 mg/kg, iv or 3 mg/kg, po; type: ADME, organism-based; settings: in vivo
[26] = Volume of distribution at steady state in Sprague-Dawley rat at 1 mg/kg, iv or 3 mg/kg, po; type: ADME, organism-based; settings: in vivo, read-out: Vdss
[27] = Half life in Sprague-Dawley rat at 1 mg/kg, iv or 3 mg/kg, po; type: ADME, organism-based; settings: in vivo
[28] = Oral bioavailability in Sprague-Dawley rat at 3 mg/kg; type: ADME, organism-based; settings: in vivo

Row | Compound | pIC50 (Dipeptidyl peptidase 1 [1]) | pIC50 (Dipeptidyl peptidase 1 [2]) | half-life [3] [min] | logD at 10 µM (physchem [4]) | fraction unbound at 6 h, 10 µM [5] | microsomal CLint at 1 µM [6] [µL/min/mg] | CLH [7] [µL/min/10^6 cells] | fraction unbound at 6 h, 10 µM [8] | further results
1 | N#Cc1ccc(-c2ccc(C[C@@H](C#N)NC(=O)[C@@H]3CCCC[C@H]3N)cc2)cc1 | 6.50 | 6.80 | > 3000 | – | – | – | – | – | –
2 | N#C[C@H](Cc1ccc(-c2ncc(C(F)(F)F)cn2)cc1)NC(=O)[C@@H]1CNCCCO1 | 6.70 | 6.70 | – | 1.1 | – | – | – | – | –
3 | CN1C(=O)C(F)(F)c2ccc(-c3ccc(C[C@@H](C#N)NC(=O)[C@@H]4CNCCCO4)cc3)cc21 | 7.80 | 7.80 | – | 1.4 | – | – | – | – | –
4 | N#C[C@H](Cc1ccc(-c2ccc3scnc3c2)cc1)NC(=O)[C@@H]1CNCCCO1 | 7.20 | – | – | 1.5 | – | – | – | – | –
5 | N#Cc1ccc(-c2ccc(C[C@@H](C#N)NC(=O)[C@@H]3CNCCCO3)cc2)cc1 | 7.40 | 7.50 | > 3000 | 1.1 | 0.09 | 9.5 | < 3.5 | 0.24 | Papp A→B at 1 h, 10 µM [9]: 19 ×10⁻⁶ cm/s; Papp B→A at 1 h, 10 µM [10]: 45 ×10⁻⁶ cm/s; efflux ratio at 1 h, 10 µM [11]: 2.4; intrinsic clearance (CLint) [12]: < 3.5 µL/min/10^6 cells; CLH [13]: < 4 µL/min/10^6 cells; fraction unbound at 6 h, 10 µM [14]: 0.25; clearance [15]: 3.8 mL/min/kg; Vd [16]: 2 L/kg; half-life [17]: 372 min; bioavailability [18]: 25%; clearance [19]: 4.1 mL/min/kg; Vd [20]: 3.9 L/kg; half-life [21]: 642 min; bioavailability [22]: 71%; pIC50 [23]: 4.77; solubility kinetic at 2 h (physchem [24]; phosphate buffered saline): 170 µM (≈ 63.7 µg/mL)
6 | N#Cc1ccc(-c2ccc(C[C@@H](C#N)NC(=O)C3(N)CCOCC3)cc2)cc1 | – | – | < 60 | – | – | – | – | – | –
7 | N#Cc1ccc(-c2ccc(C[C@@H](C#N)NC(=O)[C@@H]3CNCCO3)cc2)cc1 | 6.40 | 6.30 | > 3000 | 1.4 | – | – | – | – | –
8 | N#C[C@H](Cc1ccc(-c2ccc3oc(=O)n(CC(F)F)c3c2)cc1)NC(=O)[C@@H]1CNCCCO1 | 8.20 | 8.20 | > 3000 | 1 | 0.07 | < 14 | < 3.5 | 0.06 | Papp A→B at 1 h, 10 µM [9]: 8 ×10⁻⁶ cm/s; Papp B→A at 1 h, 10 µM [10]: 80 ×10⁻⁶ cm/s; intrinsic clearance (CLint) [12]: 5 µL/min/10^6 cells; fraction unbound at 6 h, 10 µM [14]: 0.15; clearance [25]: 4 mL/min/kg; Vd [26]: 2 L/kg; half-life [27]: 420 min; bioavailability [28]: 29%; solubility kinetic at 2 h (physchem [24]; buffer): 190 µM (≈ 89.4 µg/mL)
9 | Cn1c(=O)ccc2ccc(-c3ccc(C[C@@H](C#N)NC(=O)[C@@H]4CNCCCO4)cc3)cc21 | 7.90 | 7.90 | – | 1.1 | – | – | – | – | –
10 | N#Cc1ccc(-c2ccc(C[C@@H](C#N)NC(=O)[C@@H]3CCCC[C@@H]3N)cc2)cc1 | 7.40 | 7.40 | > 3000 | 1.6 | 0.07 | 9.3 | < 3.5 | 0.12 | Papp A→B at 1 h, 10 µM [9]: 11 ×10⁻⁶ cm/s; Papp B→A at 1 h, 10 µM [10]: 36 ×10⁻⁶ cm/s; solubility kinetic at 2 h (physchem [24]; buffer): 175 µM (≈ 65.2 µg/mL)
11 | N#Cc1ccc(-c2ccc(C[C@@H](C#N)NC(=O)[C@H]3CNCCO3)cc2)cc1 | < 5.00 | – | > 3000 | 1.6 | – | – | – | – | –
12 | CN1C(=O)COc2ccc(-c3ccc(C[C@@H](C#N)NC(=O)[C@@H]4CNCCCO4)cc3)cc21 | – | 7.90 | – | 1.1 | – | – | – | – | –
13 | N#Cc1ccc(-c2ccc(C[C@@H](C#N)NC(=O)[C@@H]3CCCCC[C@@H]3N)cc2)cc1 | 7.40 | 7.50 | > 3000 | 2 | 0.03 | 13 | < 3.5 | 0.08 | Papp A→B at 1 h, 10 µM [9]: 11 ×10⁻⁶ cm/s; Papp B→A at 1 h, 10 µM [10]: 23 ×10⁻⁶ cm/s; efflux ratio at 1 h, 10 µM [11]: 2; pIC50 [23]: 5.44; solubility kinetic at 2 h (physchem [24]; buffer): 175 µM (≈ 67.6 µg/mL)
14 | CCn1c(=O)oc2ccc(-c3ccc(C[C@@H](C#N)NC(=O)[C@@H]4CNCCCO4)cc3)cc21 | – | – | > 3000 | – | 0.06 | < 14 | < 3.5 | 0.08 | intrinsic clearance (CLint) [12]: < 3.5 µL/min/10^6 cells; CLH [13]: < 3.5 µL/min/10^6 cells; fraction unbound at 6 h, 10 µM [14]: 0.14; clearance [19]: 6 mL/min/kg; Vd [20]: 9 L/kg; half-life [21]: 960 min; bioavailability [22]: 85%; clearance [25]: 4 mL/min/kg; Vd [26]: 2 L/kg; half-life [27]: 480 min; bioavailability [28]: 36%
15 | N#Cc1cccc(-c2ccc(C[C@@H](C#N)NC(=O)C3CCCCC3N)cc2)c1 (stereo partly specified) | 6.00 | – | – | – | – | – | – | – | –
